# Assay outcomes as filed in PubChem.
# In the library only some 1.8% were active in any assay of this set; here they are far more common.
# Mot1-301 SUMO = inhibitors of SUMOylation pathway: yeast Mot1-301 growth rescue; S. cerevisiae Mot1-301 growth rescue, ATP luminescence, 38.5C; percent above DMSO median, 100 means doubled; actives 1% (n = 320,000); growth rescue, % at 18.8 µM;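 active = every valid replicate shows activation above 250% relative to neutral control wells; inactive = the rest, any valid replicate at or below 250%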;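 also: OY570 slx delta 5 strain wells were the positive control but not used for scaling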
# C2C12 statin = suppressors of simvastatin-induced myotoxicity in C2C12 myotubes; rescue of ATP level, % at 7.49 µM; actives 0.78% (n = 330,000); ATP luminescence, 48 h; scaled: DMSO 0, geranylgeraniol control 100;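 active = mean ATP rescue above about 67%, or every replicate alone reaching that limit, limit read from the data, passing the limit was not always enough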;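 also: myotubes were challenged with 10 µM simvastatin during compound exposure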
# Cneo AK release = causes C. neoformans cell lysis; adenylate kinase release luminescence, 4 h; normalised: neutral wells 0, clomiphene wells 100; lysis activity, % at 15 µM; actives 0.2% (n = 360,000);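 active = mean lysis activity across replicates of at least 80%, whatever share of replicates individually reach that level; inactive = mean lysis activity below 80%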
#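 Signal: Adenylate kinase release luminescence | Assay system: Log-phase Cryptococcus neoformans yeast cells | Input: Cells at 5 × 10^6 per mL | Buffer or medium: Fresh YPD growth medium | Compound: Single dose | Schedule: Static 4 h at 37 °C with compound, 1 h detection | Controls: Clomiphene | Read-out: Luminescence rise reflecting yeast cell lysis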
# Efflux pump mplx = blocks antifungal efflux pumps in multiplex yeast assay | actives 0.44% (n = 330,000) | S. cerevisiae Candida pump triplex, Nile Red efflux | inhibition, % at 10 µM;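 active = plate passing quality check with inhibition over a set limit, or well fluorescence over plate mean plus 4 SD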;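 also: Nile Red retained in pooled yeast measured as flow cytometry median fluorescence; 0% = buffer negative control and 100% = Enniatin B positive control; higher means more Nile Red kept so more efflux inhibition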
# Yeast cmpd fluor = counter-screen for efflux pump inhibitors: compound fluorescence; actives 4% (n = 1,700); S. cerevisiae AD/pABC3, flow cytometry; AID 588517; shares compounds with Efflux pump mplx; fluorescence ratio to DMSO, % at 10 µM;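 active = fluorescence ratio to DMSO above its plate's cutoff, the plate mean ratio plus 5 SD, cut at about 210% in these data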;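 also: unstained yeast with no Nile Red so the signal is compound autofluorescence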
# CaMdr1 efflux inh = inhibitors of Candida albicans Mdr1 efflux pump; shares compounds with Efflux pump mplx; S. cerevisiae AD/CaMDR1, Nile Red efflux, flow cytometry; inhibition, % at 10 µM; actives 1% (n = 1,700); AID 588518; in the data active = inhibition above about 26%;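 also: 0% = DMSO vehicle and 100% = reference inhibitor; higher means more Nile Red retained so more efflux inhibition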
# Cdr2 pump inh = inhibitors of Candida albicans Cdr2 efflux pump. shares compounds with Efflux pump mplx. S. cerevisiae AD/CaCDR2, Nile Red retention, flow cytometry. Nile Red retention ratio vs DMSO, % at 10 µM. actives 4% (n = 1,700); in the data active = Nile Red retention ratio vs DMSO above about 190%;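 also: higher ratio means more blocking of Cdr2 efflux of the dye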
# Cdr1 pump inh = blocks the Candida albicans Cdr1 efflux pump in yeast | inhibition, % at 10 µM | AID 588522 | S. cerevisiae AD/CaCDR1, Nile Red efflux, flow cytometry | actives 1% (n = 1,700) | shares compounds with Efflux pump mplx;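 active = inhibition above the screen-wide mean plus twice its standard deviation, cut at about 32% in these data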
# An asterisk follows results filed as active; x = no result shown; + = active, no number.
SMILES,Mot1-301 SUMO,C2C12 statin,Cneo AK release,Efflux pump mplx,Yeast cmpd fluor,CaMdr1 efflux inh,Cdr2 pump inh,Cdr1 pump inh
CCOC(=O)CSc1nc2ccccc2c(=O)n1CC,-8.4,x,-1.5,0.1,x,x,x,x
Cc1nc(-c2ccccc2)cc(N2CCCC2)n1,-7.3,-14.6,9.3,0.0,x,x,x,x
CCOc1ccc(-c2c(C(=O)N/N=C/c3ccc(O)cc3)nnn2-c2nonc2N)cc1,-30.9,-1.6,1.4,0.0,97.6,0.0,100.7,0.1
COc1cc(OC)c(NC(=O)CNC(=O)Cn2ccc3ccccc3c2=O)cc1Cl,80.1,x,4.3,-0.3,x,x,x,x
Cc1nnc(SCC(=O)Nc2nc(-c3ccccc3)cs2)n1N,-16.3,9.3,x,0.3,x,x,x,x
CCOC(=O)C1CCN(S(=O)(=O)c2cc(C(=O)OC)n(C)c2)CC1,-10.6,1.7,-1.9,0.1,x,x,x,x
CC(C)NS(=O)(=O)c1ccc(NC(=S)NC(=O)c2ccc(-c3ccccc3)cc2)cc1,6.2,2.3,-3.8,0.0,x,x,x,x
CCOCc1nnc(NC(=O)COc2ccc3c(c2)OCO3)s1,-2.9,3.7,2.0,1.7*,107.2,0.0,98.5,0.0
CC(C)NC(=O)C(=O)NNC(=O)C12CC3CC(CC(C3)C1)C2,-16.1,x,2.8,2.1*,111.3,0.3,116.0,0.1
CCCOc1ccc(C(=O)CCC(=O)NNC(=O)Cn2nc(C)cc2C)cc1,-5.1,9.4,x,-0.2,x,x,x,x
CS(=O)(=O)Nc1ccc(C2=NN(C(=O)c3ccco3)C(c3ccc(F)cc3)C2)cc1 (centres undefined),113.9,x,x,0.7,x,x,x,x
CC(=O)c1c(COC(=O)c2ccccc2)nc2ccccc2[n+]1[O-],574.2,4.5,4.7,1.8*,94.8,-0.4,105.1,-0.1
COc1ccc(OCCn2c(NC(=O)c3ccco3)nc3ccccc32)cc1,-6.2,5.1,3.0,0.0,x,x,x,x
Cc1cc(C)c(OCC(=O)Nc2ccccc2N2CCOCC2)c(C)c1,-5.2,-3.5,3.5,10.6*,86.5,-0.2,110.3,0.1
CCOc1ccccc1/C=C/c1onc(C)c1S(=O)(=O)N1CCC(C(=O)N(CC)CC)CC1,4.5,2.6,-1.3,0.2*,105.6,-0.3,108.3,0.0
OC1CCCN(Cc2ccc3ccc4cccc5ccc2c3c45)C1 (centres undefined),-0.7,25.4,-0.9,-0.1,x,x,x,x
COc1ccc(N(C(=O)COc2cccc(C)c2)S(=O)(=O)c2ccc(C)cc2)cc1,-4.6,x,x,-0.3,x,x,x,x
CCC(C)n1ncn(-c2ccc(N3CCN(c4ccc(OCC5COC(Cn6cncn6)(c6ccc(Cl)cc6Cl)O5)cc4)CC3)cc2)c1=O (centres undefined),270.5,-50.3,-0.5,0.0,x,x,x,x
CCN(CCN(C)C)C(=O)C1CCN(S(=O)(=O)c2c(C)noc2/C=C/c2ccccc2F)CC1,34.9,0.4,1.1,0.0,x,x,x,x
COc1ccc(S(=O)(=O)N2CCOC2CNC(=O)C(=O)NCCc2ccc(OC)c(OC)c2)cc1 (centres undefined),-2.8,x,x,-0.1,x,x,x,x
C[C@@H]1CN([C@@H](C)CO)C(=O)c2cccc(N(C)C)c2O[C@@H]1CN(C)C(=O)NC1CCCCC1,x,-16.6,-2.6,x,x,x,x,x
CN(C(=O)c1ccc(S(=O)(=O)c2cccc(Cl)c2)c([N+](=O)[O-])c1)C1CCCCC1,5.9,x,1.3,-0.2,x,x,x,x
C=CCNS(=O)(=O)CC12CCC(CC1=O)C2(C)C (centres undefined),17.1,-1.9,1.5,-0.3,x,x,x,x
O=C(NCc1ccc2c(c1)OCO2)C(=O)NCC1OCCN1S(=O)(=O)c1ccc(Cl)cc1 (centres undefined),0.1,26.0,-2.4,0.1,x,x,x,x
Cc1cc(O)c(C(C)C)cc1C1(c2cc(C(C)C)c(O)cc2C)OC(=O)c2ccccc21,156.2,35.6,-3.3,1.2*,116.8,-0.1,109.4,0.0
SMILES,Mot1-301 SUMO,C2C12 statin,Cneo AK release,Efflux pump mplx,Yeast cmpd fluor,CaMdr1 efflux inh,Cdr2 pump inh,Cdr1 pump inh
CC(=O)NC1=NC(=O)/C(=C/c2cc(C)n(-c3ccc(NC(C)=O)cc3)c2C)S1,-11.6,4.4,-0.6,1.4*,119.7,0.1,96.5,2.3
CCOC(=O)c1c(NC(=S)Nc2ccccc2)sc2c1CC(C)(C)SC2,60.1,x,x,0.5*,202.2,5.7,245.2*,4.3
O=C(Nc1ccccc1C(=O)O)c1ccc(NC(=O)c2ccc(Br)o2)cc1,120.4,43.0,x,0.2,103.4,-0.1,93.0,0.0
CCOC(=O)c1ccc(CSc2nnc(N)s2)cc1,-22.4,-2.0,5.1,1.8*,103.4,-0.5,112.4,0.0
CCCSc1nc(C)c(-c2csc(C(C#N)=C3CCCC3)n2)cc1C#N,-14.1,x,x,0.9*,108.3,-0.1,114.1,0.1
O=C(CNC(=O)c1nn(Cc2ccccc2)c(=O)c2ccccc12)Nc1ccc(F)c(F)c1F,-0.3,-4.8,0.0,0.9*,101.1,-0.2,108.3,0.3
CCOC(=O)C1CCCN(C(=O)c2cc(-c3ccncc3)nc3ccccc23)C1 (centres undefined),79.2,7.3,-0.3,0.0,x,x,x,x
Cc1nc2ccccc2n2c(O)c(CC(=O)O)cc12,-12.4,1.3,-2.2,0.5*,100.0,-0.3,94.0,0.0
Cc1ccc(NC(=O)CN(C)C(=O)CCCN2C(=O)c3ccccc3C2=O)cc1,0.7,-2.3,-0.7,-0.4,x,x,x,x
C=CCn1c(SCC#N)nc2ccccc2c1=O,-1.5,7.8,-10.7,0.6*,93.3,-0.2,106.3,0.0
COc1ccc(NC(C)=O)cc1C#N,x,x,x,-0.1,x,x,x,x
O=C1CCCN1CCCNc1ccc2nnc(CCC(=O)N3CCN(c4ccccc4)CC3)n2n1,7.2,-2.8,3.1,1.3*,98.9,-0.1,89.9,0.0
COc1cc(CNC(=O)c2cccc(COc3ccc(Cl)cc3)c2)cc(OC)c1,2.9,x,x,-0.1,x,x,x,x
COc1ccc(CCNC(=O)C2=CCN(S(=O)(=O)c3ccc(F)cc3)CC2)cc1OC,60.1,-1.0,0.4,0.4*,116.8,-0.3,108.3,0.1
Cc1ccc(/C=C/c2ccc(N(C)C)cc2)[n+](C)c1,164.0,-52.6,0.1,4.4*,+,34.5*,116.4,18.2
O=C(CSc1cccc[n+]1[O-])Nc1ccccc1C(F)(F)F,-2.5,-4.0,x,0.1,x,x,x,x
O=C(Nc1ccccc1C(=O)O)c1cccc(NC(=O)c2ccc(Br)o2)c1,12.2,-1.3,-1.7,-0.2,x,x,x,x
